Reference: ChEMBL document CHEMBL1795269, “Novel (E)-5-styryl-2,2'-bithiophene derivatives as ligands for β-amyloid plaques” (Eur J Med Chem, 2011)
The source made the active and inactive calls. The rule behind the calls is not given here.

How the values were obtained:
[1] = Displacement of [125I]-TZDM from amyloid beta 1 to 42 after 2 hrs by gamma counting
How it was run: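 Aβ1-42 aggregated at 0.25 mg/mL in pH 7.4 buffer (10 mM sodium phosphate, 1 mM EDTA), 37 °C for 42 h with shaking. Fibrils (28 nM final) mixed with [125I]TZDM and inhibitor (10^-5 to 10^-10 M in EtOH) in PBS (0.2 M, pH 7.4). Incubated 2 h at 37 °C; nonspecific binding taken with 100 nM TZDM. Bound and free separated by vacuum filtration through glass fibre filters, washed with cold PBS containing 10% ethanol, then counted; Ki reported.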

[2] = organism: Mus musculus; assay: Binding affinity to amyloid beta in APP/PS1 transgenic C57 mouse brain cortex at 5 uCi/100 uL after 30 mins by autoradiography; type: tissue-based; conditions: tested as the 125I-labelled form
How it was run: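 Deparaffinized transgenic mouse brain sections incubated 30 min at room temperature with [125I]-labelled tracer (5 μCi/100 μL). Washed with saturated Li2CO3 in 40% EtOH for 3 min, then 40% EtOH for 3 min, then rinsed 30 s in water. Plaques checked afterwards by thioflavin-S (1 μM) fluorescence staining of the same sections.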

[3] = organism: Mus musculus; assay: Binding affinity to amyloid beta in APP/PS1 transgenic C57 mouse brain at 1 uM after 10 mins by fluorescence assay; type: tissue-based
How it was run: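 Paraffin-embedded brain sections (10 μm) from APP/PS1 C57 transgenic mouse, deparaffinized through xylene and graded ethanol, then PBS (0.2 M, pH 7.4) 30 min. Sections incubated 10 min with compound (1 μM in 20% ethanol), washed with 50% ethanol and PBS. Confocal fluorescence read at excitation 405 nm, 505 nm long-pass. Plaques confirmed with thioflavin-S (1 μM) on adjacent sections.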

Structure (SMILES) | Ki [1] [nM] | inhibition [1] | Activity [2] | Activity [3]
COc1ccc(/C=C/c2ccc(-c3ccc(I)s3)s2)cc1 | 0.3 | Dose-dependent effect | Active | 
Cc1ccc(/C=C/c2ccc(-c3cccs3)s2)cc1 | 1.15 | Dose-dependent effect |  | 
CN(C)c1ccc(/C=C/c2ccc(-c3cccs3)s2)cc1 | 0.73 | Dose-dependent effect |  | Active
Cc1ccc(/C=C/c2ccc(-c3ccc(I)s3)s2)cc1 | 0.8 | Dose-dependent effect |  | 
